The values that follow come from ChEMBL document CHEMBL1123811, “gem-Diphosphonate and gem-phosphonate-phosphate compounds with specific high density lipoprotein inducing activity” (1987).

Assay type in all cases: functional
In experiment [1] the test system is Rattus norvegicus. Description: Activity to induce the elevation of triglycerides in plasma lipids of male Wistar rats after the sc administration of 5 mg/kg/day. The following applies: route subcutaneous. The gist of the method: (§1)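 Daily dosing of normal-diet Wistar rats ran for 4 days, with sacrifice on day 5 after an overnight fast. Plasma was collected by decapitation into EDTA. Total triglycerides were measured enzymatically and expressed as % change relative to the vehicle control group.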

Experiment [2] concerns Rattus norvegicus. Description: Activity to induce the elevation of phospholipids in plasma lipids of male Wistar rats after the sc administration of 5 mg/kg/day. As to conditions: route subcutaneous. The gist of the method: (§2)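 Normal-diet Wistar rats were given the test agent once daily for 4 days and killed on day 5 after an overnight fast. Total plasma phospholipids (EDTA plasma) were measured chemically by the molybdate/vanadate reaction or enzymatically (phospholipid B test). Values are % of vehicle controls.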

Experiment [3] relates to Rattus norvegicus. Description: Activity to induce the elevation of HDL(High Density Lipoproteins)-Cholesterol in plasma lipids of male Wistar rats after the sc administration of 5 mg/kg/day. As to conditions: route subcutaneous. The gist of the method: (§3)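 Wistar rats on a normal diet were dosed daily for 4 days at the dose and route given. On day 5, after an overnight fast, they were killed under ether and blood was taken by decapitation into EDTA. Plasma HDL cholesterol was measured after heparin-CaCl2 precipitation of VLDL/LDL and is expressed as % change versus a vehicle control group.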

The subject of experiment [4] is Rattus norvegicus. Description: Activity to induce the elevation of alpha/beta cholesterol ratio in plasma lipids of male Wistar rats after the sc administration of 5 mg/kg/day. As to conditions: route subcutaneous. The gist of the method: (§4)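 Rats (Wistar, normal diet) were treated daily for 4 days and fasted overnight, and EDTA plasma was taken on day 5. Total cholesterol was measured enzymatically, and β-lipoprotein cholesterol after heparin-CaCl2 precipitation. The α/β-cholesterol ratio is reported as % change from vehicle-treated controls.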

The test system of experiment [5] is Rattus norvegicus. Description: Activity to induce the elevation of phospholipids of male Wistar rats after po administration of 100 mg/kg/day. The gist of the method: as §2
In experiment [6] the test system is Rattus norvegicus. Description: Activity to induce the elevation of triglycerides of male Wistar rats after po administration of 100 mg/kg/day. The gist of the method: as §1
For experiment [7], the species on record is Rattus norvegicus. Description: Activity to induce the elevation of HDL(High Density Lipoproteins)-Cholesterol of male Wistar rats. Further details: concentration or dose not given beside the values. The gist of the method:
(§5)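 Wistar rats on normal diet; groups were vehicle control, an internal-standard diphosphonate, and test compounds. Dosed daily for 4 days; diphosphonates were dissolved in water or suspended in 1% (carboxymethyl)cellulose, 4 mL/kg. On day 5, after overnight fast, rats were killed under ether. EDTA plasma was assayed enzymatically for HDL-C after heparin-CaCl2 precipitation of VLDL/LDL, phospholipids, triglycerides and α/β-cholesterol ratio. Results are given as % of control.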

Experiment [8] concerns Rattus norvegicus. Description: Activity to induce the elevation of HDL(High Density Lipoproteins)-Cholesterol of male Wistar rats after po administration of 100 mg/kg/day. The gist of the method: as §3
Experiment [9] is filed under the species Rattus norvegicus. Description: Activity to induce the elevation of triglycerides of male Wistar rats. Set-up: concentration or dose not given beside the values. The gist of the method:
as §5

The species named for experiment [10] is Rattus norvegicus. Description: Activity to induce the elevation of alpha/beta cholesterol ratio of male Wistar rats. Set-up: concentration or dose not given beside the values. Summed up: as §5
For experiment [11], the species on record is Rattus norvegicus. Description: Activity to induce the elevation of phospholipids of male Wistar rats. Further details: concentration or dose not given beside the values. Summed up: as §5
The subject of experiment [12] is Rattus norvegicus. Description: Activity to induce the elevation of alpha/beta cholesterol ratio of male Wistar rats after po administration of 100 mg/kg/day. Summed up:
as §4

Regarding `C[C@]12CC[C@@H]3c4ccc(O)cc4CC[C@H]3[C@@H]1CC[C@@H]2O` [ESTRADIOL], the Control in the experiment with Rattus norvegicus [1] is given as -51%; in the experiment on Rattus norvegicus [2] it was -77%; in the experiment on Rattus norvegicus [3], -83%; with Rattus norvegicus [4], -47%.
Turning to `COP(=O)(OC)OC(c1ccc(Cl)cc1)P(=O)(OC)OC` (configuration not stated) [MIFOBATE], the Control stood at 17% with Rattus norvegicus [5], 0% in the experiment with Rattus norvegicus [6], 26% in the experiment with Rattus norvegicus [8] and 52% in the experiment with Rattus norvegicus [12]. In the experiment listed under Rattus norvegicus [7], the “HDL-cholesterol change relative to control (%)” value turned out to be 157%. Further, the “Percent change in plasma triglycerides versus control” value in the experiment listed under Rattus norvegicus [9] is recorded as 0%. In addition, the “Percent change in alpha/beta cholesterol ratio versus control” value in the experiment listed under Rattus norvegicus [10] is given as 180%. Moreover, in the experiment filed under Rattus norvegicus [11], the “Plasma phospholipids, % change versus control” value was 26%.
